V-ATPase pHluor = regulators of yeast V-ATPase proton pumping, primary screen, pHLuorin cytosolic pH fluorescence | S. cerevisiae | 350,000 compounds, 0.37% hits | response, % at 10 µM | AID 504577, 2011; in the data active = response mostly above about 7.3%, no sharp cut-off; inactive = mostly below about 5.4%; also: actives read high
Yeast superoxide = reduction of superoxide in aged yeast, primary screen, HTS. S. cerevisiae aged cells, superoxide DHE fluorescence; hits give low values. superoxide response (% of plate mean), % at 10 µM. 330,000 compounds, 0.18% hits. AID 2690, 2010;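 active = superoxide response under a set limit, about three screen SD below normal, cut at about 65% in these data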;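 also: yeast aged for seven days with compound at 30 °C before DHE staining; 100% = average MFI of all compound-treated wells on the plate with controls excluded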
proKLK7 act = proKLK7 zymogen activators, primary screen, biochemical, fluorescence intensity; purified proKLK7, EDANS-DABCYL substrate fluorescence; 100% is mature enzyme control, 0% vehicle; activation, % at 7 µM; 370,000 compounds, 0.9% hits;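 active = activation above the mean of all tested compounds plus 3 SD, computed per campaign excluding outliers beyond control limits, cut at about 13% in these data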
Target sequence (P49862 whole entry, looked up): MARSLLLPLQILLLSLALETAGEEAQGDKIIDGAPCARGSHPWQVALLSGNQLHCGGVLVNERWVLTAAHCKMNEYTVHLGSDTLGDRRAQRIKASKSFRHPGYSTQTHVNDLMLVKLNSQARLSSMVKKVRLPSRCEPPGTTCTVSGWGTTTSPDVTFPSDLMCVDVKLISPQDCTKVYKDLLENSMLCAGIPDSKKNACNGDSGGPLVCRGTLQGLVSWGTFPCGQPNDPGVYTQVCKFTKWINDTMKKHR
MIN6 prolif = inducers of MIN6 beta-cell proliferation, primary screen, ATP luminescence, uHTS | MIN6 cells proliferation, ATPlite luminescence, 48 h; cells starved in 0.2% serum; 100% = growth in 10% serum | 330,000 compounds, 0.29% hits | AID 2380, 2010 | proliferation, % at 10 µM;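 active = compounds whose signal lies at least 3.5 SD above the mean of all wells on their plate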;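 also: 0% = DMSO-treated cells in low-serum medium and 100% = 10% serum control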
Rce1 inh = yeast Rce1p protease inhibitors, primary screen, biochemical, fluorescence, cell-free homogeneous. 290,000 compounds, 0.27% hits. yeast membranes, quenched prenylated peptide cleavage fluorescence. calls only;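 active = fall in fluorescence gain of 50% or more versus controls, with final raw signal at or below 3038400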;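 also: plate controls were neutral control wells for no effect and wells lacking membranes for full effect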
T cell HTS = modulators of CD8 T cell-vesicle binding, primary screen, mouse 2C CD8+ T cells, flow cytometry. 2C CD8+ T cell-vesicle binding; hits give low values. 330,000 compounds, 0.068% hits. response (vesicle binding), % at 7 µM;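 active = response, share of CD8 T cells binding vesicles, and their 90th percentile fluorescence all below set limits, cut at about 80% in these data, passing the limit was not always enough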;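 also: values below 100% mean blocked vesicle binding to the CD8+ T cells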
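Incubation: binding step 1.5 h, 37 °C, antibody labelling 20 min, ice; system: murine 2C transgenic CD8+ T lymphocytes; technique: cytometric PE anti-B7-1 and Alexa647 anti-CD8 signals after 1% paraformaldehyde fixation; also added: QL9-charged Drosophila Ld/ICAM-1/B7-1 vesicles; control set: naked versus QL9-loaded vesicles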
VATPase regulator = yeast V-ATPase proton pumping modulators, confirmation, S. cerevisiae, pH-sensitive GFP, second cherry-pick; shares compounds with V-ATPase pHluor; S. cerevisiae pHLuorin cytosolic pH, V-ATPase proton transport; response, % at 10 µM; 980 compounds, 2% hits; AID 602197, 2012; in the data active = response above about 24%;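 also: plate controls were vehicle wells for no effect and positive control wells for full effect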
* marks the source's active call; other numbers are inactive results. Hits are enriched below; roughly 1.9% of the tested compounds scored in any of these assays.

What do the screens show for `CC(=O)Nc1ccc(CNc2nc3cc(-c4cccc(C(F)(F)F)c4)sc3c(=O)n2C)cc1`?
proKLK7 act: 0

Results for COc1cccc(NC(=O)CN(C)S(=O)(=O)c2ccc3c(c2)NC(=O)CS3)c1 ?
V-ATPase pHluor: 12; Yeast superoxide: 93; proKLK7 act: 0; MIN6 prolif: -4; Rce1 inh: inactive; T cell HTS: 323; VATPase regulator: 4

How did Cc1ccc(-c2cc(NC(=O)Cc3c(C)[nH]c4ccccc34)ccc2Nc2cccnc2)cc1 do in these assays?
proKLK7 act: -1

Results for Cc1c(OC(C)C(=O)O)ccc2c3c(c(=O)oc12)CCCC3 (configuration not stated) ?
V-ATPase pHluor: 0; Yeast superoxide: 100; proKLK7 act: 2; MIN6 prolif: 3; Rce1 inh: inactive; T cell HTS: 207

How did CCCCCCCCN1C(=O)[C@@H](CC(=O)N2CCN(C(=O)c3ccco3)CC2)C[C@@]2(C(=O)OC)C1=C[C@H](C1CCCC1)O[C@@H]2C do in these assays?
proKLK7 act: 0

How did C=CCn1cc(C(C)=O)c(=O)[nH]c1=O do in these assays?
V-ATPase pHluor: 6.4*; Yeast superoxide: 92; proKLK7 act: 1; MIN6 prolif: 1; Rce1 inh: inactive; T cell HTS: 113; VATPase regulator: -2

Results for COC(=O)C[C@@H]1CC[C@H]2[C@@H](COc3ccc(NC(=O)c4cc(C)on4)cc3C(=O)N2C)O1 ?
proKLK7 act: 0

Results for O=C(C1CCCN1S(=O)(=O)c1ccc([N+](=O)[O-])cc1)N1CCc2ccccc2C1 (configuration not stated) ?
proKLK7 act: -1

What do the screens show for `C#CCOCCOCCOCCNc1nc(N2CCN(C(=O)[C@H](CCC(=O)O)n3cc(CN)nn3)CC2)nc(N2CCN(C(=O)[C@H](CCCCN)n3cc([C@@H](N)CC(N)=O)nn3)CC2)n1`?
V-ATPase pHluor: 7.9*; Yeast superoxide: 98; proKLK7 act: 0; MIN6 prolif: 0; T cell HTS: 338; VATPase regulator: -2

What do the screens show for `COCCOC(=O)c1c(NC(=O)CNCc2ccco2)sc(C(N)=O)c1C`?
V-ATPase pHluor: 10*; Yeast superoxide: 108; proKLK7 act: 0; MIN6 prolif: -2; Rce1 inh: inactive; T cell HTS: 285; VATPase regulator: -2

Results for O=C(Nc1ccc(Nc2ccccc2)cc1)C1CC1 ?
V-ATPase pHluor: 7.5*; Yeast superoxide: 78; proKLK7 act: 0; MIN6 prolif: -2; Rce1 inh: inactive; T cell HTS: 240; VATPase regulator: 7

How did S=c1[nH]nc(-c2cccc(Cl)c2)n1Cc1ccccc1 do in these assays?
V-ATPase pHluor: -3; Yeast superoxide: 114; proKLK7 act: -1; MIN6 prolif: 2; Rce1 inh: inactive; T cell HTS: 567

What do the screens show for `O=C(O)CN(c1cccc(C(F)(F)F)c1)S(=O)(=O)c1ccccc1`?
V-ATPase pHluor: 8.6*; Yeast superoxide: 97; proKLK7 act: 0; MIN6 prolif: -1; Rce1 inh: inactive; T cell HTS: 463; VATPase regulator: -3

What do the screens show for `Cc1cccc2sc(N(CCCN(C)C)C(=O)c3ccc(Cl)s3)nc12`?
V-ATPase pHluor: 11*; Yeast superoxide: 96; proKLK7 act: -1; MIN6 prolif: -4; Rce1 inh: inactive; T cell HTS: 100; VATPase regulator: 0

How did O=C(Nc1ccccc1)Nc1ccc(Cl)nc1Cl do in these assays?
V-ATPase pHluor: 7; Yeast superoxide: 96; proKLK7 act: 0; MIN6 prolif: -4; Rce1 inh: inactive; T cell HTS: 485

What do the screens show for `O=C1CCC/C(=N\NC(=O)c2ccc(NS(=O)(=O)c3ccc(Br)cc3)cc2)C1`?
V-ATPase pHluor: 14*; Yeast superoxide: 89; proKLK7 act: 0; MIN6 prolif: -1; Rce1 inh: inactive; T cell HTS: 239; VATPase regulator: -2

Bioassay records from PubChem.
